Experimental data from different studies.
PIK3CB: Phosphatidylinositol 4,5-bisphosphate 3-kinase catalytic subunit beta isoform (PIK3CB, Homo sapiens, UniProt P42338)

C=CC(=O)N1CCC[C@@H](n2nc(-c3ccc(Oc4ccccc4)cc3)c3c(N)ncnc32)C1  inhibition (PIK3CB; enzyme activity; inhibitor; 1 µM): 2%
Cc1nc(NC(=O)N2CCC[C@H]2C(N)=O)sc1-c1ccnc(C(C)(C)C(F)(F)F)c1  inhibition (PIK3CB; enzyme activity; inhibitor; ADP detection; 10 µM): 82.9%
CC#CC(=O)N1CCC[C@H]1c1nc(-c2ccc(C(=O)Nc3ccccn3)cc2)c2c(N)nccn12  inhibition (PIK3CB; enzyme activity; inhibitor; 1 µM): 0%
CN1CCN(C(=O)c2ccc(NC(=O)Nc3ccc(N(C)c4ccnc(Nc5ccc(CS(C)(=O)=O)cc5)n4)cc3)cc2)CC1  remaining binding (PIK3CB; binding; 1 µM): 100%
CCCCC(=O)Nc1ccc(-c2ccc3ncn(CCC)c(=O)c3c2)cn1  remaining binding (PIK3CB; binding; competition with immobilised ligand; 0.5 µM): 100%
CC(C)S(=O)(=O)c1ccc2nccc(Nc3ccc4sc(C5CCCC5)nc4c3)c2c1  activity vs control (Phosphatidylinositol 4,5-bisphosphate 3-kinase catalytic subunit beta isoform, with p85 (PIK3CB, Homo sapiens, UniProt P42338); enzyme activity; inhibitor; 1 µM): 97%
Cc1ccc(NC(=O)c2ccnc(C(F)(F)F)c2)cc1-c1cc(OCCO)nc(N2CCOCC2)c1  remaining binding (PIK3CB; binding; 1 µM): 100%
C1=C/COCc2cc(ccc2OCCN2CCCC2)Nc2nccc(n2)-c2cccc(c2)COC/1  remaining binding (PIK3CB; binding; 0.1 µM): 98%
